# From PubChem
# MC4R barr agon: MC4R agonists recruiting beta-arrestin, primary screen, cell-based, luminescence, agonist arm of biased-ligand search. U2OS MC4R beta-arrestin complementation; percent of melanotan II response, DMSO zero. activation, % at 8.9 µM. hit rate 0.98% among 360,000;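 active means activation above a per-plate cutoff, the mean activation of sample wells on that plate plus 3 SD, cut at about 8% in these data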
# HTR2A ag: mouse Htr2a agonists via beta-arrestin recruitment, primary screen, cell-based, luminescence; activation, % at 7.6 µM; CHO-K1 mHTR2A beta-arrestin complementation; percent of 30 µM serotonin response; 5-hydroxytryptamine receptor 2A (Mus musculus), P35363; hit rate 0.66% among 360,000;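 active means activation above a run cutoff, the mean activation of all tested compounds plus 3 SD, cut at about 14% in these data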;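 further: 0% = plate median of compound wells and 100% = 30 µM serotonin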
# TMEM16A inh: TMEM16A chloride channel inhibitors, primary screen, cell-based, HTS; HEK293 TMEM16A/YFP iodide influx fluorescence, ionomycin; normalized B-score (activity score, 25-100; higher = stronger inhibition) at 10 µM; Anoctamin-1 (Mus musculus), Q8BHY3; hit rate 1.2% among 310,000;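 active means ratio plate-corrected score three or more library SD toward inhibition, starting fluorescence score within five deviations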;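 further: score derived from kinetic fluorescence span divided by baseline fluorescence per well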
# ANO1 activ: TMEM16A chloride channel activators or potentiators, primary screen, cell-based, HTS | HEK293 TMEM16A/YFP-H148Q/I152L, iodide quench fluorescence; active compounds read low | B-score at 10 µM | hit rate 0.3% among 340,000 | AID 623877, 2012;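 active means fluorescence-ratio B-score plate-corrected deviation score at least 3 library SD below zero, with starting fluorescence score within 5 deviations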;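 further: channel opened by trigger with iodide after compound preincubation; score built on the fluorescence ratio of max minus min over baseline; more negative score means more quench and so TMEM16A activation or potentiation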
# MC4R antagonist: MC4R antagonists of cAMP signaling, primary screen, cell-based, TR-FRET, antagonist arm of biased-ligand search; hit rate 0.48% among 360,000; inhibition, % at 6.5 µM; AID 540295, 2011; Melanocortin receptor 4 (Homo sapiens), P32245; MC4R-expressing cells, MTII-stimulated cAMP, LANCE TR-FRET;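 active means inhibition above its plate's cutoff, the mean of tested wells on that plate plus 3 SD, cut at about 29% in these data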;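 further: 0% = Melanotan II alone and 100% = Melanotan II plus saturating MCL0020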
#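 material = U2OS cells stably expressing human melanocortin 4 receptor (MC4R) | also added = Melanotan II challenge | dosing = single nominal compound dose of 6.5 µM | detection = TR-FRET with Eu-cAMP and labeled anti-cAMP, 671 nm | replication = singlicate | timing = compound 30 min, challenge 1 h, detection 1 h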
# MIN6 prolif: inducers of MIN6 beta-cell proliferation, primary screen, ATP luminescence, uHTS; MIN6 cells proliferation, ATPlite luminescence, 48 h; cells starved in 0.2% serum; 100% = growth in 10% serum; proliferation, % at 10 µM; hit rate 0.29% among 330,000; AID 2380, 2010;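 active means compounds whose signal lies at least 3.5 SD above the mean of all wells on their plate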;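 further: 0% = DMSO-treated cells in low-serum medium and 100% = 10% serum control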
# MOR ag counter: OPRM1 agonists via beta-arrestin recruitment, confirmation, counter-screen for mouse HTR2A agonist project, cell-based, luminescence, single concentration; shares compounds with HTR2A ag; U2OS OPRM1 beta-arrestin PathHunter; DMSO 0%, DAMGO 9.3 µM 100%; activation, % at 9.3 µM; hit rate 5.3% among 2,300;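 active means mean activation above the mean of DMSO-only wells plus 3 SD, cut at about 0.5% in these data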
# Target sequence (P35372 whole entry, looked up): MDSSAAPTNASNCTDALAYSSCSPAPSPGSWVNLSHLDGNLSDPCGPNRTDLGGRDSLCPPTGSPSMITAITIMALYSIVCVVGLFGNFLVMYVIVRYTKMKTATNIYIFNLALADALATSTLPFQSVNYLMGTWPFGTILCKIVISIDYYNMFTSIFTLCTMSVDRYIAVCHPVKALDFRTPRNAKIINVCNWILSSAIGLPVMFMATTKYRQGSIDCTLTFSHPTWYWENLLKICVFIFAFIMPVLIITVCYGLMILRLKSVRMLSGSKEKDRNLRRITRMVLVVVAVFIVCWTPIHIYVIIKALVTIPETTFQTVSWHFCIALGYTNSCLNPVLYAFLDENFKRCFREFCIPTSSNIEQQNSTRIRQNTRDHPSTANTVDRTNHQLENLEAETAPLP
# HTR2A ag conf: mouse HTR2A agonists, beta-arrestin recruitment, confirmation, cell-based, luminescence, CHO-K1 PathHunter, triplicate; AID 624381, 2012; DMSO 0%, 30 µM serotonin 100%; activation, % at 7.6 µM; hit rate 19% among 2,300; shares compounds with HTR2A ag;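 active means mean activation across triplicates above the hit threshold derived in the original primary screen, cut at about 15% in these data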
# The depositor's hits bear a star; i = inactive; . = no result given. The list is not random: actives were taken first. Their share in the collection is about 3.4%.
SMILES,MC4R barr agon,HTR2A ag,TMEM16A inh,ANO1 activ,MC4R antagonist,MIN6 prolif,MOR ag counter,HTR2A ag conf
N#CCCN(NC(=O)OCc1ccccc1)C(=O)OCc1ccccc1,-0.4,-5.1,.,i,5.5,.,.,.
CN(C)S(=O)(=O)c1cc(NC(=O)CN2CCN(c3ccccc3)CC2)ccc1Cl,-2.5,17.8*,i,i,10.5,0.0,-0.6,45.4*
Cc1ccc2[nH]c(=O)c(CN(CCO)C(=O)N(C)C)cc2c1,-0.5,21.7*,i,i,8.7,-2.0,-0.6,-4.6
COc1cccc(CNC(=O)CN2C(=O)COc3ccc(S(=O)(=O)N4CCCCC4)cc32)c1,1.2,16.1*,i,i,3.6,-1.7,-0.8,-4.9
O=C(O)CCN1C(=O)c2ccccc2C1=O,2.9,7.9,i,i,15.6,3.8,.,.
CCN(CC(=O)Nc1ccc(OC)cc1)C(=O)c1ccc2c(c1)NC(=O)C(C)S2 (centres undefined),-0.8,2.7,i,i,22.6,0.7,.,.
Cc1[nH]n(C(C)(C)C)c(=O)c1Sc1ccc(Cl)cc1,2.6,15.1*,i,i,-1.8,-0.2,-0.1,18.4*
CC(=O)Nc1cccc(NC(=O)CSc2nc(=O)n(CCCN3CCOCC3)c3c2CCC3)c1,-2.2,7.3,i,i,-4.7,5.2,.,.
Cc1ccc(NS(=O)(=O)c2ccc3c(c2)OCCCO3)cc1S(=O)(=O)N1CCOCC1,1.3,3.9,.,i,10.7,1.1,.,.
CC(=O)c1ccc(NC(=O)C(C)O/N=C(\N)c2ccccc2)cc1 (centres undefined),1.1,15.2*,.,i,5.5,-1.5,-0.5,-4.4
Cc1cccc(NS(=O)(=O)c2ccc(NC(=O)N3CCCCC3)cc2)c1,-4.4,14.8*,i,i,10.4,0.0,-0.3,-4.3
CC(C)OC(=O)NC(Nc1ccccc1C(=O)O)(C(F)(F)F)C(F)(F)F,-0.3,21.9*,i,i,10.7,-1.4,0.0,1.1
CN(C(=O)CN1C(=O)NC2(CCc3ccccc32)C1=O)C1CCS(=O)(=O)C1 (centres undefined),-1.8,18.4*,i,i,3.2,-1.3,-0.6,-1.6
COc1ccc(C2/C=C\CN(C(=O)C3CCCC3)CC(=O)N2Cc2ccc(F)cc2)cc1 (centres undefined),-0.4,24.0*,i,i,4.8,-2.2,-0.6,61.5*
CSCCC(c1nc2ccccc2[nH]1)n1c(-c2cc(C(F)(F)F)cc(C(F)(F)F)c2)nc2ccccc21 (centres undefined),.,19.3*,.,.,.,.,0.8*,6.7
Cn1cc(-c2cnc3c(NC=O)cc(-c4cccc(C(F)(F)F)c4)cn23)cn1,1.9,-3.7,.,.,-10.9,.,.,.
COc1cc(NC(=O)c2sc3ncn(CC(=O)N4CCCCC4C)c(=O)c3c2C)cc(OC)c1OC (centres undefined),-0.4,2.9,.,.,1.3,.,.,.
O=C(O)CCCc1c(-[n+]2ccccc2)[nH]c2ccccc12,-4.8,-4.5,i,i,8.4,1.6,.,.
CC(O)CCC(=O)NCCNC(=O)CCC(C)O (centres undefined),-0.4,19.7*,i,i,5.9,0.3,-0.5,-1.2
Cc1ccc(C(=O)NCc2cccnc2)cc1S(=O)(=O)N1CCCCCC1,-3.3,-2.5,i,i,6.1,-4.7,.,.
O=S(=O)(N1CCCCC1)N1CCCN(S(=O)(=O)N2CCCCC2)CC1,1.2,15.2*,i,i,-6.8,-2.4,-0.8,-3.3
O=C(c1ccccc1)c1c[nH]c(C(=O)NNc2cccc(Cl)n2)c1,0.5,-5.2,i,i,-0.9,-2.4,.,.
COC(=O)c1ccc(/C=N/N2CCN(Cc3ccc(C)cc3C)CC2)cc1,5.9,18.2*,i,i,-3.3,0.0,-0.4,15.3*
CO[C@@H]1CN(C)C(=O)c2ccc(NC(=O)C3CCC3)cc2OC[C@H](C)N(CC2CCCCC2)C[C@H]1C,.,21.4*,.,.,.,.,-0.3,-2.4
Cc1ccc(/C=N/Nc2ccnc3cc(Cl)ccc23)c(C)c1,4.3,-1.7,i,i,8.3,-5.6,.,.
SMILES,MC4R barr agon,HTR2A ag,TMEM16A inh,ANO1 activ,MC4R antagonist,MIN6 prolif,MOR ag counter,HTR2A ag conf
NC(=O)NC(Cc1ccccc1)C(=O)NNC(=O)COc1ccccc1Cl (centres undefined),-2.6,-2.8,.,i,5.5,-1.4,.,.
CCCC(=O)NC(NC(=S)Nc1ccc(S(N)(=O)=O)cc1)C(Cl)(Cl)Cl (centres undefined),-1.5,-1.9,i,i,16.3,0.7,.,.
Cc1cccc(C(=O)NCC(=O)N2CCC2)c1,-1.0,0.0,.,i,-2.7,-4.9,.,.
CCOC(=O)C1(CCCc2ccccc2)CCN(CCCn2cccn2)CC1,-2.6,-0.6,i,i,3.8,-1.5,.,.
COc1ccc(OC)c(CN2CCN(C(=O)c3cccs3)CC2)c1,-0.1,33.1*,i,i,-1.3,-1.8,0.8*,90.7*
COc1ccc(CN2CCN(C(=O)c3cccs3)CC2)cc1,-0.5,29.0*,i,i,-2.5,-2.3,-0.4,50.0*
O=C(NC(=S)Nc1ccccc1N1CCN(C(=O)c2ccccc2)CC1)c1ccccc1F,-2.8,1.3,i,i,6.4,-6.9,.,.
Cc1cccc(C)c1NC(=O)CSc1nnc(-c2ccco2)c(-c2ccco2)n1,-0.1,-4.8,i,i,-2.4,-2.0,.,.
NC[C@@H]1O[C@H](C23CC4CC(CC(C4)C2)C3)Cc2c1ccc(O)c2O,0.4,25.5*,i,i,-22.0,-7.4,-0.2,100.3*
CCNC(=O)C1(C)CCN(C(=O)c2c(-c3ccccc3)noc2C)C1 (centres undefined),-2.0,0.2,.,.,13.0,.,.,.
O=C(C[C@H]1C/C=C\CCC(=O)OC[C@H]2CCCN2C1=O)NCCO,-1.6,19.5*,.,i,-0.8,-2.1,-0.6,-3.3
